# Measurements as given in ChEMBL document CHEMBL1137218, “Long hydrocarbon chain ether diols and ether diacids that favorably alter lipid disorders in vivo” (J Med Chem, 2004).
# Experiments:
# Type in all cases: functional
# [1] = tested on: Rattus norvegicus; assay: Serum Non-HDL cholesterol levels in female obese rats one week post treatment at 10 mg/kg oral dose; pretreatment value = 25 mg/dL
# In short: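 Female obese Zucker fatty rats (10–12 weeks, 400–500 g), once-daily oral gavage in 20% EtOH/80% PEG-200 (v/v) for up to 14 days. Serum drawn after a 6 h fast, pre-dose and at days 7 and 14. Non-HDL cholesterol is serum total cholesterol times the percent area of the non-HDL peaks in a Superose 6HR gel-filtration profile with on-line cholesterol detection. n = 4 per dose.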
# [2] = tested on: Rattus norvegicus; assay: Serum NEFA levels in female obese rats one week post treatment at 30 mg/kg oral dose; pretreatment value = 1.3 mg/dL
# [3] = tested on: Rattus norvegicus; assay: Serum HDL cholesterol levels in female obese rats two weeks post treatment at 10 mg/kg oral dose; pretreatment value = 56 mg/dL
# [4] = tested on: Rattus norvegicus; assay: Blood glucose levels in female obese rats two weeks post treatment at 30 mg/kg oral dose; pretreatment value = 109 mg/dL
# [5] = tested on: Rattus norvegicus; assay: Serum Triglyceride levels in female obese rats two weeks post treatment at 30 mg/kg oral dose; pretreatment value = 1240 mg/dL
# [6] = tested on: Rattus norvegicus; assay: Blood glucose levels in female obese rats one week post treatment at 3 mg/kg oral dose; pretreatment value = 117 mg/dL
# [7] = tested on: Rattus norvegicus; assay: Serum Triglyceride levels in female obese rats one week post treatment at 3 mg/kg oral dose; pretreatment value = 769 mg/dL
# [8] = tested on: Rattus norvegicus; assay: Serum Triglyceride levels in female obese rats one week post treatment at 100 mg/kg oral dose; pretreatment value = 746 mg/dL
# [9] = tested on: Rattus norvegicus; assay: Serum NEFA levels in female obese rats two weeks post treatment at 3 mg/kg oral dose; pretreatment value = 1.2 mg/dL
# [10] = tested on: Rattus norvegicus; assay: Serum NEFA levels in female obese rats two weeks post treatment at 3 mg/kg oral dose; pretreatment value = 1.1 mg/dL
# [11] = tested on: Rattus norvegicus; assay: Serum HDL cholesterol levels in female obese rats two weeks post treatment at 10 mg/kg oral dose; pretreatment value = 61 mg/dL
# [12] = tested on: Rattus norvegicus; assay: Serum HDL cholesterol levels in female obese rats one week post treatment at 10 mg/kg oral dose; pretreatment value = 61 mg/dL
Structure (SMILES),Activity [1] [mg/dL],Activity [2] [mg/dL],Activity [3] [mg/dL],Activity [4] [mg/dL],Activity [5] [mg/dL],Activity [6] [mg/dL],Activity [7] [mg/dL],Activity [8] [mg/dL],Activity [9] [mg/dL],Activity [10] [mg/dL],Activity [11] [mg/dL],Activity [12] [mg/dL]
CC(C)(CO)CCCCOCCCCC(C)(C)CO,30,0.76,134,123,324,114,770,174,1.5,–,–,–
CC(C)(CO)CCCCCOCCCCCC(C)(C)CO,–,–,–,–,–,–,–,–,–,1.5,110,92
